Measured values from ChEMBL document CHEMBL4831480, “Identification of First-in-Class Inhibitors of Kallikrein-Related Peptidase 6 That Promote Oligodendrocyte Differentiation” (J Med Chem, 2021).
The source made the active and inactive calls. The calls are words filed in the database; no cut-off is given here.

Legend:
Kallikrein-6 [1] = biological target: T1, Kallikrein-6 (Homo sapiens, UniProt Q92876); assay: Inhibition of KLK6 (unknown origin) assessed as release of AMC fluorescent product using Boc-QAR-AMC as substrate incubated for 30 mins by microplate reader; details: read-out: IC50
Kallikrein-6 [2] = biological target: T1, Kallikrein-6; assay: Competitive inhibition of KLK6 (unknown origin) using Boc-QAR-AMC as substrate incubated for 30 mins by Dixon plot analysis
[3] = biological target: T2, Kallikrein-8 (Homo sapiens) (UniProt O60259); assay: Inhibition of KLK8 (unknown origin) assessed as inhibition of release of AMC fluorescent product using H-VPR-AMC as substrate at 10 uM incubated for 30 mins by microplate reader relative to control
T2 sequence (whole entry): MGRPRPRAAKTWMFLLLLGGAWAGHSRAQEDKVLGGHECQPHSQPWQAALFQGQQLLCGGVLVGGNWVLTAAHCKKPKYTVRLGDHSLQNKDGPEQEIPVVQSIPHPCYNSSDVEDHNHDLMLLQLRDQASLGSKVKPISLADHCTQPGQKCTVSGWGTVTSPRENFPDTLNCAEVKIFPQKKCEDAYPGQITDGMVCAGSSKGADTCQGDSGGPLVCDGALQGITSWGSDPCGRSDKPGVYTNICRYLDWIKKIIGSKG

Homo sapiens = species on record: Homo sapiens; assay: Inhibition of Matriptase (unknown origin) assessed as inhibition of release of AMC fluorescent product using […] as substrate at 10 uM incubated for 30 mins by microplate reader relative to control
Prothrombin/thrombin = assay: Inhibition of Thrombin (unknown origin) assessed as inhibition of release of AMC fluorescent product using […] as substrate at 10 uM incubated for 30 mins by microplate reader relative to control; details: Homo sapiens
Caspase-3 (Homo sapiens) = biological target: T3, Caspase-3 (Homo sapiens) (UniProt P42574); assay: Inhibition of Caspase-3 (unknown origin) assessed as inhibition of release of AMC fluorescent product using Ac-DEVD-AMC as substrate at 10 uM incubated for 30 mins by microplate reader relative to control
T3 sequence (whole entry): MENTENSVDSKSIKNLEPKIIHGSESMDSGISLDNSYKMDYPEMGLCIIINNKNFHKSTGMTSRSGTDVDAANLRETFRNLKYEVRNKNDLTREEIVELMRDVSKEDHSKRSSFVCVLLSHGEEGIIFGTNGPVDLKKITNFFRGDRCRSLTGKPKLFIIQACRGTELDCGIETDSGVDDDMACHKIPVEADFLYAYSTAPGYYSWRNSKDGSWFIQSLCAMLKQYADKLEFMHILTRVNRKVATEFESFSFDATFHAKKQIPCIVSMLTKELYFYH
How it was run: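 Each inhibitor at 10 μM was preincubated 15 min at 37 °C with the protease at an optimized concentration in its own buffer. Reaction started with AMC substrate: Ac-VDVAD-AMC 25 μM (caspase-2), Ac-DEVD-AMC 10 μM (caspase-3), Ac-VEID-AMC 100 μM (caspase-6), Z-LR-AMC 50 μM (cathepsin L), Z-GGR-AMC 100 μM (tPA). Read for 30 min at 37 °C; % inhibition from initial rates versus DMSO; 3 independent experiments.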

Kallikrein-1 [4] = biological target: T4, Kallikrein-1 (Homo sapiens, UniProt P06870); assay: Inhibition of KLK1 (unknown origin) assessed as release of AMC fluorescent product using H-PFR-AMC as substrate incubated for 30 mins by microplate reader
T4 sequence (P06870 whole entry): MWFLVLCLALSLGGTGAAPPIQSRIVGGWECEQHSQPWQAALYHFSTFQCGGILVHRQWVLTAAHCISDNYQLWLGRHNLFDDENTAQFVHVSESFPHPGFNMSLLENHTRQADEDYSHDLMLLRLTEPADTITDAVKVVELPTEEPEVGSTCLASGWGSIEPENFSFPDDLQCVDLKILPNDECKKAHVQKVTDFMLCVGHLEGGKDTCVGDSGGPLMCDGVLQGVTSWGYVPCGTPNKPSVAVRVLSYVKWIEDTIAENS

[5] = biological target: T5, Kallikrein-14 (Homo sapiens) (UniProt Q9P0G3); assay: Inhibition of KLK14 (unknown origin) assessed as inhibition of release of AMC fluorescent product using H-VPR-AMC as substrate at 10 uM incubated for 30 mins by microplate reader relative to control
T5 sequence (whole entry): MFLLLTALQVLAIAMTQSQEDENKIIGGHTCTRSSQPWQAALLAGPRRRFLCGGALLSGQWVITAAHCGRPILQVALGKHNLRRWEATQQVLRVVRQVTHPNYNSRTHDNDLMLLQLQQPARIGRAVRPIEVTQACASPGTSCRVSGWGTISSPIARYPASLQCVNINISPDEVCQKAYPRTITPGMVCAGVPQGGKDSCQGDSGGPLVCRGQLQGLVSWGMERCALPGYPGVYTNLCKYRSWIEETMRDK

[6] = biological target: Kallikrein-5 (Homo sapiens) (UniProt Q9Y337); assay: Inhibition of KLK5 (unknown origin) assessed as inhibition of release of AMC fluorescent product using H-VPR-AMC as substrate at 10 uM incubated for 30 mins by microplate reader relative to control
Chain of Kallikrein-5 (Homo sapiens) (Q9Y337 whole entry): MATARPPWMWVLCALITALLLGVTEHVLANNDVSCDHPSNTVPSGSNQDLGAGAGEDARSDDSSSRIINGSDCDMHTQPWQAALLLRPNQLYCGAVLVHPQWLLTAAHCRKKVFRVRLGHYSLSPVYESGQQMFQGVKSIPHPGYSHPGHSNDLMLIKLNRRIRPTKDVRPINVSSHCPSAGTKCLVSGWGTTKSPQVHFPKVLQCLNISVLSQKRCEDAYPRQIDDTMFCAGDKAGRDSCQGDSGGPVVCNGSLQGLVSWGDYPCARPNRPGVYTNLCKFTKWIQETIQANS

[7] = biological target: Kallikrein-7 (Homo sapiens) (UniProt P49862); assay: Inhibition of KLK7 (unknown origin) assessed as inhibition of release of AMC fluorescent product using MeO-Suc-RPY-AMC as substrate at 10 uM incubated for 30 mins by microplate reader relative to control
Chain of Kallikrein-7 (Homo sapiens) (P49862 30-253 limits assumed): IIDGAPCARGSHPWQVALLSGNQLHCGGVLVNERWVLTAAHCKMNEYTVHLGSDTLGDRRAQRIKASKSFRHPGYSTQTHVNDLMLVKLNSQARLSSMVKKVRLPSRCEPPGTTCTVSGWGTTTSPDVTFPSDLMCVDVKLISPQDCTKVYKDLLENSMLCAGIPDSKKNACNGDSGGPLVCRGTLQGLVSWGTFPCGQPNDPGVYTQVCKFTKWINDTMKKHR

Microglia [8] = assay: Anti-inflammatory activity in new born Wistar rat brain microglia assessed as reduction in LPS-induced IL-1beta expression measured after 24 hrs by ELISA
[9] = Cytotoxicity against Swiss mouse cortical cells assessed as cell viability at 50 uM incubated for 24 hrs by XTT assay; type: cell-based, Cortical neurone; details: mouse cortical cells (cortical neurones), read-out: Activity
Kallikrein-1 [10] = biological target: T4, Kallikrein-1; assay: Competitive inhibition of KLK1 (unknown origin) assessed as release of AMC fluorescent product using H-PFR-AMC as substrate incubated for 30 mins by microplate reader
[11] = biological target: Voltage-gated inwardly rectifying potassium channel KCNH2 (Homo sapiens, UniProt Q12809); assay: Inhibition of human ERG
Chain of Voltage-gated inwardly rectifying potassium channel KCNH2 (Q12809 whole entry): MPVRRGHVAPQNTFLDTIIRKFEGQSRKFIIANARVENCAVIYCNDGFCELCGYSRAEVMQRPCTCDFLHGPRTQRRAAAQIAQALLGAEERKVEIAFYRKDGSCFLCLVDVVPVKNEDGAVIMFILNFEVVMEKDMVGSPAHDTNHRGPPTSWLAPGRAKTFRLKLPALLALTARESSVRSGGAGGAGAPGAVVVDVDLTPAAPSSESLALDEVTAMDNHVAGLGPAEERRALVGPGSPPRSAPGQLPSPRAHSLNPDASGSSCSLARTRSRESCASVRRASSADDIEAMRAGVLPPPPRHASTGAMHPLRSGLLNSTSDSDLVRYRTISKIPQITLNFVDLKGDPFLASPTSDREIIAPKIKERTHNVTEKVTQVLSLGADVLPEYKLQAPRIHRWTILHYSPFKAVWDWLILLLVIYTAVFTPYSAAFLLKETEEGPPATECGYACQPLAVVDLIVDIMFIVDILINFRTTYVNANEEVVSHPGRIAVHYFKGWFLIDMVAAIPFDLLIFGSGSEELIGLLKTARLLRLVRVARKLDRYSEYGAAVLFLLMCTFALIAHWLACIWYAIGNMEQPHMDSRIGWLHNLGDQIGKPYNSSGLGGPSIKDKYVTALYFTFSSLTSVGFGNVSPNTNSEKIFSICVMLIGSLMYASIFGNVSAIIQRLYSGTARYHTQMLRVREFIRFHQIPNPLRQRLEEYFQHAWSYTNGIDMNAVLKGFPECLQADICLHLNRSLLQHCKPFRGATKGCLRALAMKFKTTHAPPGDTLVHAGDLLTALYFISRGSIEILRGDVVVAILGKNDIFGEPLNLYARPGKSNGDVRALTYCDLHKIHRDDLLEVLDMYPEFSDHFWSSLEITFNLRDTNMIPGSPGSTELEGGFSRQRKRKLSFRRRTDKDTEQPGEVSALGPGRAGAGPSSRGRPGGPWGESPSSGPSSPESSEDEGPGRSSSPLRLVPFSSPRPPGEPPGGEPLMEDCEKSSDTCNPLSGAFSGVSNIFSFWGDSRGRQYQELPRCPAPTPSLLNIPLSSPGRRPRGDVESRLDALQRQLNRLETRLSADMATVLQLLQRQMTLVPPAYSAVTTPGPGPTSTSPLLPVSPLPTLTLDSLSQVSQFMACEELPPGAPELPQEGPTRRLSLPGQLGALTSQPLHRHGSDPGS

Microglia [12] = assay: Anti-inflammatory activity in new born Wistar rat brain microglia assessed as reduction in LPS-induced TNFalpha expression measured after 24 hrs by ELISA
[13] = Toxicity in human blood assessed as effect on activated partial thromboplastin time; type: tissue-based
Plasminogen = Plasminogen (Homo sapiens, UniProt P00747); assay: Competitive inhibition of plasmin (unknown origin) using Boc-QAR-AMC as substrate incubated for 30 mins by Dixon plot analysis
Chain of Plasminogen (P00747 97-580 limits assumed): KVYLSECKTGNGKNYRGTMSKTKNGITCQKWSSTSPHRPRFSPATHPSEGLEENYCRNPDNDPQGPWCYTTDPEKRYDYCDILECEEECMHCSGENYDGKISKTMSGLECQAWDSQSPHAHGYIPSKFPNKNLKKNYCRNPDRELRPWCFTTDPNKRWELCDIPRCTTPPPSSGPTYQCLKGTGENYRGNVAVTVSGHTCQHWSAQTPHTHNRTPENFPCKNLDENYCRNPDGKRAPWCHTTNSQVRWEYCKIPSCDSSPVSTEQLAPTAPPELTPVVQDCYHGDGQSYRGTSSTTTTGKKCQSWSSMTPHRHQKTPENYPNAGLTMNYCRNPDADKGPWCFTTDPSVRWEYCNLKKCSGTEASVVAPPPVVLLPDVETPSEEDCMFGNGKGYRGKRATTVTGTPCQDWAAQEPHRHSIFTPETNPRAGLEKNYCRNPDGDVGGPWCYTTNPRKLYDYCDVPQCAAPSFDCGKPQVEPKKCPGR
Chain of Plasminogen (P00747 581-810 limits assumed): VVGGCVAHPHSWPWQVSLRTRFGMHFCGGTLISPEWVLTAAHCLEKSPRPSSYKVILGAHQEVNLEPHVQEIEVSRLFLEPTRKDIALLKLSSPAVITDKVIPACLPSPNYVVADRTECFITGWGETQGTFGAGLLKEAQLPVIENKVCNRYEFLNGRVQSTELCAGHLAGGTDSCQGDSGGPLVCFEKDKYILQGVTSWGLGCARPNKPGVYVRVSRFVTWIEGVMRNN

[14] = Permeability in human Caco-2 cells assessed as compound recovery; type: ADME, cell-based; details: read-out: Activity
[15] = Toxicity in human blood assessed as effect on prothrombin ratio; type: tissue-based
[16] = Metabolic stability in human liver microsomes assessed as half life; type: ADME, Microsome
CG-4 [17] = assay: Induction of oligodendrocyte differentiation in Sprague-Dawley rat CG-4 cells assessed as matured oligodendrocyte by measuring increase in mCherry positive cells at 2 uM measured after 4 days by fluorescence imaging analysis; type: functional, cell-based; details: time 4.0 day
[18] = Cytotoxicity against Sprague-Dawley rat CG-4 cells assessed as cell death at 30 uM measured after 4 days by fluorescence imaging analysis; type: cell-based; details: cg-4, 96 h, time 4 day
Cortical neurone = assay: Cytotoxicity against Swiss mouse cortical cells assessed as cell viability at 10 uM incubated for 24 hrs by XTT assay; type: cell-based
CG-4 [19] = assay: Induction of oligodendrocyte differentiation in Sprague-Dawley rat CG-4 cells assessed as matured oligodendrocyte by measuring increase in mCherry positive cells at 6 to 8 uM measured after 4 days by fluorescence imaging analysis; type: functional, cell-based; details: dose 6-8 µM, time 4.0 day

SMILES	IC50 (Kallikrein-6 [1])	Ki (Kallikrein-6 [2])	inhibition [3]	inhibition (Homo sapiens)	inhibition (Prothrombin/thrombin)	inhibition (Caspase-3 (Homo sapiens))	IC50 (Kallikrein-1 [4])	inhibition [5]	inhibition [6]	inhibition [7]	further results
Cl.NCc1ccc(NC(=O)c2cc3ccccc3cc2O)cc1	–	–	61%	8%	–	5%	5.1 µM	5%	4%	6%	Activity (Microglia [8]): Active; viability at 24 h, 50 µM [9]: 65%; Ki (Kallikrein-1 [10]): 2.4 µM; Activity [11]: Not Active; Activity (Microglia [12]): Active; Activity [13]: Non-Toxic; Ki (Plasminogen): 1.3 µM; recovery [14]: > 90%; Activity [15]: Non-Toxic; half-life [16]: > 2 h
COc1ccc2c(O)c(C(=O)Nc3ccc(CN)cc3)ccc2c1	–	–	45%	37%	–	3%	16.1 µM	16%	31%	10%	–
Cl.NCc1ccc(NC(=O)c2ccc3ccccc3c2O)cc1	6.9 µM	2.4 µM	22%	29%	5%	10%	21.3 µM	11%	22%	0%	Activity (Cortical neurone): Toxic; Ki (Plasminogen): 1.5 µM

Second part, led by results:

IC50 (Kallikrein-6 [1])	Ki (Kallikrein-6 [2])	inhibition [3]	inhibition (Homo sapiens)	inhibition (Prothrombin/thrombin)	inhibition (Caspase-3 (Homo sapiens))	IC50 (Kallikrein-1 [4])	inhibition [5]	inhibition [6]	inhibition [7]	SMILES	further results
3.63 µM	1.5 µM	58%	13%	32%	13%	8.4 µM	12%	24%	7%	CC(C)c1ccc(C(=O)Nc2ccc(CN)cc2)c(O)c1	–
–	–	53%	0%	6%	10%	49.4 µM	4%	0%	11%	Cc1ccc2ccc(C(=O)Nc3ccc(CN)cc3)c(O)c2c1	–
–	4.3 µM	16%	0%	2%	11%	38.6 µM	1.5%	35%	9%	CC(C)(C)c1ccc(O)c(C(=O)Nc2ccc(CN)cc2)c1.Cl	Activity (CG-4 [17]): Active; Activity [18]: Toxic
2.37 µM	2 µM	34%	0%	0%	0%	26.3 µM	3%	5%	12%	Cc1ccc(C(=O)Nc2ccc(CN)cc2)c(O)c1.Cl	Activity (Microglia [8]): inactive; Activity (CG-4 [19]): Active; viability at 24 h, 50 µM [9]: 65%; Activity [11]: Not Active; Activity (Microglia [12]): inactive; Activity [13]: Non-Toxic; recovery [14]: > 90%; Activity [15]: Non-Toxic; half-life [16]: > 2 h
